{"source": "ChEMBL document CHEMBL4011643", "about": "“Triaryl Benzimidazoles as a New Class of Antibacterial Agents against Resistant Pathogenic Microorganisms” (J Med Chem, 2017)", "key": {"[1]": {"test_system": "Acinetobacter baumannii", "experiment": "Antibacterial activity against Acinetobacter baumannii AYE after 20 hrs in the presence of PMBN by broth microdilution method", "assay_type": "functional", "summary_of_the_method": "(§1)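 Broth microdilution in Tryptic Soy Broth, done in triplicate. Growth was read as OD600 after 20 h. MIC is the lowest drug concentration giving OD600 below 0.1.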"}, "[2]": {"test_system": "Klebsiella pneumoniae", "experiment": "Antibacterial activity against Klebsiella pneumoniae NCTC 13368 after 20 hrs in the presence of PMBN by broth microdilution method", "assay_type": "functional", "settings": "NCTC 13368, 20 h", "summary_of_the_method": "as §1"}, "[3]": {"test_system": "Staphylococcus aureus", "experiment": "Bactericidal activity against methicillin-resistant Staphylococcus aureus EMRSA-15 assessed as time required to kill bacteria by >6 log10CFU/ml at 4 times MIC by Miles Misra dilution method", "assay_type": "functional", "summary_of_the_method": "(§2)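 Flasks of TSB inoculated at ~10^6 cfu/mL, compound added at 4 × MIC, shaken at 200 rpm and 37 °C. Samples taken at 1, 2, 4, 6 and 24 h and plated by Miles Misra dilution for CFU/mL. Bactericidal means a loss of >3 log CFU/mL. Three independent repeats, error bars SD.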"}, "[4]": {"test_system": "Pseudomonas aeruginosa", "experiment": "Antibacterial activity against Pseudomonas aeruginosa NCTC 13437 after 20 hrs in the presence of Pa-beta-N and magnesium ions by broth microdilution method", "assay_type": "functional", "settings": "NCTC 13437, 20 h", "summary_of_the_method": "as §1"}, "[5]": {"experiment": "Stabilization of FAM/TAMRA-labeled AT-rich DNA duplex (unknown origin) assessed as change in melting temperature at 5 uM by FRET-based assay", "summary_of_the_method": "(§3)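 FRET melting of a FAM/TAMRA-labelled AT-rich oligonucleotide, 400 nM working solution in 50 mM potassium, 50 mM cacodylate, pH 7.4. DNA was annealed at 85 °C for 6 min, then held at 25 °C for 5 h, and mixed 1:1 with sample. Fluorescence was read every 0.5 °C from 30 to 100 °C, with a 30 s hold per step. ΔTm is measured against the blank, in triplicate.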"}, "[6]": {"test_system": "Pseudomonas aeruginosa", "experiment": "Antibacterial activity against Pseudomonas aeruginosa NCTC 13437 after 20 hrs by broth microdilution method", "assay_type": "functional", "settings": "NCTC 13437, 20 h", "summary_of_the_method": "as §1"}, "[7]": {"test_system": "Staphylococcus aureus", "experiment": "Antibacterial activity against methicillin-resistant Staphylococcus aureus EMRSA-15 after 20 hrs by broth microdilution method", "assay_type": "functional", "settings": "EMRSA-15, 20 h", "summary_of_the_method": "(§4)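 Broth microdilution in Tryptic Soy Broth; growth read as OD600 after 20 h. MIC taken as the lowest drug concentration giving OD600 below 0.1. Run in triplicate.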"}, "[8]": {"test_system": "Pseudomonas aeruginosa", "experiment": "Antibacterial activity against Pseudomonas aeruginosa PAO1 after 20 hrs in the presence of Pa-beta-N and magnesium ions by broth microdilution method", "assay_type": "functional", "settings": "PAO1, 20 h", "summary_of_the_method": "as §1"}, "[9]": {"test_system": "Staphylococcus aureus", "experiment": "Antibacterial activity against methicillin-resistant Staphylococcus aureus MRSA252 after 20 hrs by broth microdilution method", "assay_type": "functional", "settings": "MRSA252, 20 h", "summary_of_the_method": "as §4"}, "[10]": {"test_system": "Acinetobacter baumannii", "experiment": "Antibacterial activity against Acinetobacter baumannii AYE after 20 hrs in the presence of Pa-beta-N and magnesium ions by broth microdilution method", "assay_type": "functional", "summary_of_the_method": "as §1"}, "[11]": {"test_system": "Enterococcus faecium", "experiment": "Antibacterial activity against vancomycin-resistant Enterococcus faecium NCTC 12204 after 20 hrs by broth microdilution method", "assay_type": "functional", "settings": "NCTC 12204, 20 h", "summary_of_the_method": "as §4"}, "[12]": {"experiment": "Stabilization of FAM/TAMRA-labeled AT-rich DNA duplex (unknown origin) assessed as change in melting temperature at 1 uM by FRET-based assay", "summary_of_the_method": "as §3"}, "[13]": {"test_system": "Klebsiella pneumoniae", "experiment": "Antibacterial activity against Klebsiella pneumoniae NCTC 13368 after 20 hrs in the presence of Pa-beta-N and magnesium ions by broth microdilution method", "assay_type": "functional", "settings": "NCTC 13368, 20 h", "summary_of_the_method": "as §1"}, "[14]": {"test_system": "Klebsiella pneumoniae", "experiment": "Antibacterial activity against Klebsiella pneumoniae M6 after 20 hrs in the presence of Pa-beta-N and magnesium ions by broth microdilution method", "assay_type": "functional", "settings": "M6, 20 h", "summary_of_the_method": "as §1"}, "[15]": {"test_system": "Klebsiella pneumoniae", "experiment": "Antibacterial activity against Klebsiella pneumoniae NCTC 13368 after 20 hrs by broth microdilution method", "assay_type": "functional", "settings": "NCTC 13368, 20 h", "summary_of_the_method": "as §1"}, "[16]": {"test_system": "Enterococcus faecalis", "experiment": "Bactericidal activity against vancomycin-resistant Enterococcus faecalis NCTC 12201 at 4 times MIC after 24 hrs by Miles Misra dilution method", "assay_type": "functional", "summary_of_the_method": "as §2"}, "[17]": {"test_system": "Enterococcus faecalis", "experiment": "Antibacterial activity against vancomycin-resistant Enterococcus faecalis NCTC 12201 after 20 hrs by broth microdilution method", "assay_type": "functional", "settings": "NCTC 12201, 20 h", "summary_of_the_method": "as §4"}, "[18]": {"test_system": "Staphylococcus aureus", "experiment": "Antibacterial activity against methicillin-sensitive Staphylococcus aureus ATCC 9144 after 20 hrs by broth microdilution method", "assay_type": "functional", "settings": "ATCC 9144, 20 h", "summary_of_the_method": "as §1"}, "[19]": {"test_system": "Enterococcus faecalis", "experiment": "Antibacterial activity against vancomycin-sensitive Enterococcus faecalis NCTC 775 after 20 hrs by broth microdilution method", "assay_type": "functional", "settings": "NCTC 775, 20 h", "summary_of_the_method": "as §1"}, "[20]": {"test_system": "Acinetobacter baumannii", "experiment": "Antibacterial activity against Acinetobacter baumannii ATCC 17978 after 20 hrs in the presence of PMBN by broth microdilution method", "assay_type": "functional", "settings": "ATCC 17978, 20 h", "summary_of_the_method": "as §1"}, "[21]": {"test_system": "Acinetobacter baumannii", "experiment": "Antibacterial activity against Acinetobacter baumannii AYE after 20 hrs by broth microdilution method", "assay_type": "functional", "summary_of_the_method": "as §1"}, "[22]": {"test_system": "Pseudomonas aeruginosa", "experiment": "Antibacterial activity against Pseudomonas aeruginosa PAO1 after 20 hrs by broth microdilution method", "assay_type": "functional", "settings": "PAO1, 20 h", "summary_of_the_method": "as §1"}, "[23]": {"test_system": "Enterococcus faecalis", "experiment": "Bactericidal activity against vancomycin-resistant Enterococcus faecalis NCTC 12201 assessed as time required to kill bacteria by >6 log10CFU/ml at 4 times MIC by Miles Misra dilution method", "assay_type": "functional", "summary_of_the_method": "as §2"}, "[24]": {"test_system": "Klebsiella pneumoniae", "experiment": "Antibacterial activity against Klebsiella pneumoniae M6 after 20 hrs by broth microdilution method", "assay_type": "functional", "settings": "M6, 20 h", "summary_of_the_method": "as §1"}, "[25]": {"test_system": "Acinetobacter baumannii", "experiment": "Antibacterial activity against Acinetobacter baumannii ATCC 17978 after 20 hrs in the presence of Pa-beta-N and magnesium ions by broth microdilution method", "assay_type": "functional", "settings": "ATCC 17978, 20 h", "summary_of_the_method": "as §1"}, "[26]": {"test_system": "Pseudomonas aeruginosa", "experiment": "Antibacterial activity against Pseudomonas aeruginosa NCTC 13437 after 20 hrs in the presence of PMBN by broth microdilution method", "assay_type": "functional", "settings": "NCTC 13437, 20 h", "summary_of_the_method": "as §1"}, "[27]": {"test_system": "Klebsiella pneumoniae", "experiment": "Antibacterial activity against Klebsiella pneumoniae M6 after 20 hrs in the presence of PMBN by broth microdilution method", "assay_type": "functional", "settings": "M6, 20 h", "summary_of_the_method": "as §1"}, "[28]": {"experiment": "Cytotoxicity against human HeLa cells assessed as cell viability at 25 uM after 24 hrs by MTT assay", "assay_type": "cell-based", "settings": "read-out: Activity", "summary_of_the_method": "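HeLa cells, 10000 per well, were grown at 37 °C in 5% CO2 and allowed to settle for 24 h. Compound was then added in triplicate for 24 h of continuous exposure. Viability was read by MTT colorimetry, with absorbance at 570 nm.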"}, "[29]": {"test_system": "Acinetobacter baumannii", "experiment": "Antibacterial activity against Acinetobacter baumannii ATCC 17978 after 20 hrs by broth microdilution method", "assay_type": "functional", "settings": "ATCC 17978, 20 h", "summary_of_the_method": "as §1"}, "[30]": {"test_system": "Pseudomonas aeruginosa", "experiment": "Antibacterial activity against Pseudomonas aeruginosa PAO1 after 20 hrs in the presence of PMBN by broth microdilution method", "assay_type": "functional", "settings": "PAO1, 20 h", "summary_of_the_method": "as §1"}}, "note": "Calls of active or inactive are those of the source. No cut-off for these calls is given here.", "data": [{"smiles": "Cc1nc2ccc(C(=O)Nc3cccc(-c4ccc(-n5c(C)nc6cc(C(=O)NCCN(C)C)ccc65)nc4)c3)cc2[nH]1", "values": [{"measurement": "MIC", "setting": "[1]", "result": 32, "unit": "µg/mL"}, {"measurement": "MIC", "setting": "[2]", "result": "> 32", "unit": "µg/mL"}, {"measurement": "Time", "setting": "[3]", "result": 4, "unit": "h"}, {"measurement": "MIC", "setting": "[4]", "result": "> 32", "unit": "µg/mL"}, {"measurement": "deltaTm", "setting": "[5]", "result": 0.9, "unit": "°C"}, {"measurement": "MIC", "setting": "[6]", "result": "> 32", "unit": "µg/mL"}, {"measurement": "MIC", "setting": "[7]", "result": 2, "unit": "µg/mL"}, {"measurement": "MIC", "setting": "[8]", "result": "> 32", "unit": "µg/mL"}, {"measurement": "MIC", "setting": "[9]", "result": 8, "unit": "µg/mL"}, {"measurement": "MIC", "setting": "[10]", "result": "> 32", "unit": "µg/mL"}, {"measurement": "MIC", "setting": "[11]", "result": 2, "unit": "µg/mL"}, {"measurement": "deltaTm", "setting": "[12]", "result": 0.2, "unit": "°C"}, {"measurement": "MIC", "setting": "[13]", "result": "> 32", "unit": "µg/mL"}, {"measurement": "MIC", "setting": "[14]", "result": "> 32", "unit": "µg/mL"}, {"measurement": "MIC", "setting": "[15]", "result": "> 32", "unit": "µg/mL"}, {"measurement": "Activity", "setting": "[16]", "result": "inactive"}, {"measurement": "MIC", "setting": "[17]", "result": 1, "unit": "µg/mL"}, {"measurement": "MIC", "setting": "[18]", "result": 2, "unit": "µg/mL"}, {"measurement": "MIC", "setting": "[19]", "result": 4, "unit": "µg/mL"}, {"measurement": "MIC", "setting": "[20]", "result": 32, "unit": "µg/mL"}, {"measurement": "MIC", "setting": "[21]", "result": "> 32", "unit": "µg/mL"}, {"measurement": "MIC", "setting": "[22]", "result": "> 32", "unit": "µg/mL"}, {"measurement": "Time", "setting": "[23]", "result": 4, "unit": "h"}, {"measurement": "MIC", "setting": "[24]", "result": "> 32", "unit": "µg/mL"}, {"measurement": "MIC", "setting": "[25]", "result": 32, "unit": "µg/mL"}, {"measurement": "MIC", "setting": "[26]", "result": "> 32", "unit": "µg/mL"}, {"measurement": "MIC", "setting": "[27]", "result": 16, "unit": "µg/mL"}, {"measurement": "viability at 24 h, 25 µM", "setting": "[28]", "result": "> 98", "unit": "%"}, {"measurement": "MIC", "setting": "[29]", "result": "> 32", "unit": "µg/mL"}, {"measurement": "MIC", "setting": "[30]", "result": "> 32", "unit": "µg/mL"}]}]}
